How the values were obtained:
[1] = biological target: T1, PR (Homo sapiens, UniProt P06401); assay: PR reporter gene assay; assay type: cell-based
T1 sequence (P06401 165-933 limits assumed): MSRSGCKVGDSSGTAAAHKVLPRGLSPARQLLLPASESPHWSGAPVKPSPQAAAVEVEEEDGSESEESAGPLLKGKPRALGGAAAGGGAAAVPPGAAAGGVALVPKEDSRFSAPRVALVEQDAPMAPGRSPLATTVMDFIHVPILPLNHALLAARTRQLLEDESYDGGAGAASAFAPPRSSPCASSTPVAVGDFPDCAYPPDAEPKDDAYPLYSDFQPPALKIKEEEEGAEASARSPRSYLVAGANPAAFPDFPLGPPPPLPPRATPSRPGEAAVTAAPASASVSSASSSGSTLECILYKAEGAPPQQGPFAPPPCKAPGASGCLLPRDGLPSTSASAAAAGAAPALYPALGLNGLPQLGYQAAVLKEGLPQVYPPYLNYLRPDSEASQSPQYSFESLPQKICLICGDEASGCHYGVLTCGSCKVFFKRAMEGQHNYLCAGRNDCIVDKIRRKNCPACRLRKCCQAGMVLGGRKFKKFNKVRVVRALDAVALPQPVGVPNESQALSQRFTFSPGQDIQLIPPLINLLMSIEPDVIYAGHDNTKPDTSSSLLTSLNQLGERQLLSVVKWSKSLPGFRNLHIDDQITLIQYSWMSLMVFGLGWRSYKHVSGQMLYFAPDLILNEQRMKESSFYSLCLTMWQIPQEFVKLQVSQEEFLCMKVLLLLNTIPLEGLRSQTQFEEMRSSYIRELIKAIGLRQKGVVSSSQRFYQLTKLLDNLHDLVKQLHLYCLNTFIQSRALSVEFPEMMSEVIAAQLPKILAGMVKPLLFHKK

[2] = biological target: T2, ER (Homo sapiens, UniProt P03372); assay: ER reporter gene assay; assay type: cell-based; details: 10 μM compound, 5 nM estradiol, 24 h; % of maximal luciferase activity (100%)
T2 sequence (P03372 1-595): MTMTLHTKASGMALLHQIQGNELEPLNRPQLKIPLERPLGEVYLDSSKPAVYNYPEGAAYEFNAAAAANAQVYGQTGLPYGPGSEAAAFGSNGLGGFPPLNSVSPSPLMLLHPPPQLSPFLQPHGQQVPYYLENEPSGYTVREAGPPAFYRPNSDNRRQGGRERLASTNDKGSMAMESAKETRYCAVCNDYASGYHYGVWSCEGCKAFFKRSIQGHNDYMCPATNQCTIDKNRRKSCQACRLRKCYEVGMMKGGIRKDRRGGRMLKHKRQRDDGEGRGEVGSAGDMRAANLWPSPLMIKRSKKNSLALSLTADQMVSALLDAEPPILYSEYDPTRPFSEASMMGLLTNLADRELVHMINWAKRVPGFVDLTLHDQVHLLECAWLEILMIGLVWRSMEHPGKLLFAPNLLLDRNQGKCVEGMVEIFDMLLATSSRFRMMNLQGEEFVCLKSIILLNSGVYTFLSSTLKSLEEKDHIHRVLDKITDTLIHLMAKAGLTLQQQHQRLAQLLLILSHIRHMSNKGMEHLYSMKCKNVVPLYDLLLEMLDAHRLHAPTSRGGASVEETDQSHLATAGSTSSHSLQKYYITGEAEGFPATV

[3] = test system: endogenous PR-regulated alkaline phosphatase activity in T47D breast cancer cells; assay: Progesterone-induced alkaline phosphatase assay in T47D cells; assay type: cell-based, human; details: by 5 μM
In short: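 T47D cells were moved to phenol red-free medium with 10% charcoal-dextran FBS four days ahead. Cells were seeded overnight, then treated 24 h with 2.5 nM progesterone ± test compound in DMSO. Supernatant assayed with CSPD/diethanolamine pH 9.5 buffer, 1 h at RT, luminescence (542 nm). Untreated-compound activity = 100%; ≥3 experiments, mean ± SEM.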

[4] = biological target: purified luciferase protein (Photinus pyralis, UniProt P08659); assay: Enzyme inhibition assay with purified luciferase protein; assay type: biochemical; details: 0.05 ng pure luciferase protein, 10 μM compound
purified luciferase protein, sequence (P08659 whole entry): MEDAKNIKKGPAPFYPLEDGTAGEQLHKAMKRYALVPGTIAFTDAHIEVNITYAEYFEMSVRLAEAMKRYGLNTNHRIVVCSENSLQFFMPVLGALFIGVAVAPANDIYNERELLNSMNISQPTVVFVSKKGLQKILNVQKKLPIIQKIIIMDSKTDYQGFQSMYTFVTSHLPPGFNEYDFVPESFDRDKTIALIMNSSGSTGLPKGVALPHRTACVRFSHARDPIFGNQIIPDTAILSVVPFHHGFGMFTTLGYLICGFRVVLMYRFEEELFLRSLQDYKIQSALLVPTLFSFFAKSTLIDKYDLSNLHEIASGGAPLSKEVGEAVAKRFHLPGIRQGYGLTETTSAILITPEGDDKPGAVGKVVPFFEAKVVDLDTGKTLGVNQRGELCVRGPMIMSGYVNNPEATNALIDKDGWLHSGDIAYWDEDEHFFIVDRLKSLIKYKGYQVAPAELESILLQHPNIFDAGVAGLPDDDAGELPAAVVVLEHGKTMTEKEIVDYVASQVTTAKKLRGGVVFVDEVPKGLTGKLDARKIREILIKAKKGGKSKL
In short: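 Purified firefly luciferase was used at a final 0.01 ng/μl in OneGlo buffer, with test compound diluted to 10 μM in buffer. After adding BrightGlo luciferase reagent, samples were held 5 min and luminescence measured.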

[5] = biological target: T3, alkaline phosphatase (AlkP) (Homo sapiens, UniProt P05186); assay: Direct alkaline phosphatase inhibition in cell lysates; assay type: biochemical; details: lysates of progesterone-treated cells, 10 μM compound, 15 minutes
T3 sequence (P05186 18-524): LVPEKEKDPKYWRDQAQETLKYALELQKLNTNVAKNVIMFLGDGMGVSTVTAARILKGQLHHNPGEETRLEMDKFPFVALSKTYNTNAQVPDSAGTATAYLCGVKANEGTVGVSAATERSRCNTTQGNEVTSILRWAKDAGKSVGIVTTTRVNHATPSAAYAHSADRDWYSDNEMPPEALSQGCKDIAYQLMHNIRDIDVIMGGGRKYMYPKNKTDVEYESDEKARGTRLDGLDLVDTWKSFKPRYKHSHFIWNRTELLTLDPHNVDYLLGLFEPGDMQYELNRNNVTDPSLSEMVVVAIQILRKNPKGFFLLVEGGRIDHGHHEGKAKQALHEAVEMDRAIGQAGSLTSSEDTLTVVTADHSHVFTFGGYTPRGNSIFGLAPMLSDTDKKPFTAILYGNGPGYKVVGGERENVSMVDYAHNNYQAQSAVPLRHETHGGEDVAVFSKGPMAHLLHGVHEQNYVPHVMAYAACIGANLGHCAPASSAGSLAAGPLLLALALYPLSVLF
In short: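 Lysates of cells given 2.5 nM progesterone to induce AlkP were aliquoted and exposed to 10 μM test compound for 15 min. Then added: buffer of 100 mM diethanolamine pH 9.5, 1 mM MgCl2, 0.4 mM CSPD chemiluminescent substrate and 1X Emerald II enhancer. After 1 h at room temperature, luminescence was read.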

[6] = test system: alkaline phosphatase mRNA; assay: qRT-PCR of progesterone-induced alkaline phosphatase mRNA; assay type: cell-based, human; details: 10 nM P, 24 h
[7] = test system: pS2 mRNA; assay: qRT-PCR of 17β-estradiol-induced pS2 mRNA; assay type: cell-based; details: 2 hours; compound 51 at 5 μM
[8] = biological target: T4, purified full length recombinant human PR-B (Homo sapiens, UniProt P06401); assay: Competitive radiometric receptor binding assay
T4 sequence (P06401 1-933): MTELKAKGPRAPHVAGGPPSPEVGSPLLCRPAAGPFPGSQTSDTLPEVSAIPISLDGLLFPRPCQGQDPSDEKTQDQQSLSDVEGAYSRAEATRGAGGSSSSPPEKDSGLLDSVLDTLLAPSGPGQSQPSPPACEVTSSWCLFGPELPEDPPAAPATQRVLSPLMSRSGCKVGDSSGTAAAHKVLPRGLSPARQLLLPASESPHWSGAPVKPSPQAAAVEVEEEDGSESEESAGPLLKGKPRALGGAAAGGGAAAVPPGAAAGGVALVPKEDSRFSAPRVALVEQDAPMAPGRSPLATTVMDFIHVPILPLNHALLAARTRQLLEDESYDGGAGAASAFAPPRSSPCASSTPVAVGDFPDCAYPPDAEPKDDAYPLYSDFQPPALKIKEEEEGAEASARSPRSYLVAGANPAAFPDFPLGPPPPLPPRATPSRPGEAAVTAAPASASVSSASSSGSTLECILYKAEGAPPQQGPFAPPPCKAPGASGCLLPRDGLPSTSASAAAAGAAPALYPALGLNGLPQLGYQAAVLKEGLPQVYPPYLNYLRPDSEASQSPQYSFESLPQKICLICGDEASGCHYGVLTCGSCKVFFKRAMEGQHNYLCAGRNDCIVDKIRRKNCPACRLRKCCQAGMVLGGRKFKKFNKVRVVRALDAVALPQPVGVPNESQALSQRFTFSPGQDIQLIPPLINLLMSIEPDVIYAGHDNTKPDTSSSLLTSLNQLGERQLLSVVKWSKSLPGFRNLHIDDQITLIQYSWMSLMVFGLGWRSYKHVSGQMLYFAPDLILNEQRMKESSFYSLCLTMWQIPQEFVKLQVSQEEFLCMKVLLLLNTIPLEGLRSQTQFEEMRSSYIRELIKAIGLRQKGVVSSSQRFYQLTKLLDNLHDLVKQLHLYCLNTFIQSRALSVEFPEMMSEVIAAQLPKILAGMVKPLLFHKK

CCC(CC)CSc1nc2c([nH]1)c(=S)n(C)c(=O)n2C [Compound 51, 6-thio-8-(2-ethylbutyl)thiotheophylline]
agonist activity ([1]; concentrations of 30 μM and higher): no observed agonist activity | fold more potent inhibitor of PR than GR ([1]; same T47D cells, same MMTV-luciferase reporter): 6.1 fold | Reporter Assay (% Activity) ER [2]: 54% | inhibition of progesterone-induced AlkP activity at 5 μM [3]: complete inhibition | direct inhibition of luciferase enzymatic activity [4]: did not inhibit | direct inhibition of alkaline phosphatase activity in lysates [5]: failed to significantly inhibit activity | inhibition of progesterone induction of AlkP mRNA ([6]; 5 μM compound): 74% | inhibition of progesterone induction of AlkP mRNA (in words) ([6]; 10 μM compound): completely blocked | effect on 17β-estradiol induction of pS2 mRNA [7]: no effect | fold weaker binding to PR than R5020 ([8]; 10 nM tritiated R5020, 10 nM PR-B, 18-24 h at 0°C): 4,700 fold | ability to compete with radio-labeled R5020 for binding to PR ([8]; at functionally significant concentrations): little or no ability to compete
